# From ChEMBL document CHEMBL3232989, “First identification of boronic species as novel potential inhibitors of the Staphylococcus aureus NorA efflux pump” (J Med Chem, 2014)
# Columns and labels:
# [1] = biological target: T1, Quinolone resistance protein NorA (Staphylococcus aureus) (UniProt P0A0J7); test: Inhibition of NorA in fluoroquinolone-resistant Staphylococcus aureus 1199B assessed as potentiation of 4 ug/ml of ciprofloxacin MIC at 100 ug/ml after 24 hrs by microdilution method
# T1 sequence (whole entry): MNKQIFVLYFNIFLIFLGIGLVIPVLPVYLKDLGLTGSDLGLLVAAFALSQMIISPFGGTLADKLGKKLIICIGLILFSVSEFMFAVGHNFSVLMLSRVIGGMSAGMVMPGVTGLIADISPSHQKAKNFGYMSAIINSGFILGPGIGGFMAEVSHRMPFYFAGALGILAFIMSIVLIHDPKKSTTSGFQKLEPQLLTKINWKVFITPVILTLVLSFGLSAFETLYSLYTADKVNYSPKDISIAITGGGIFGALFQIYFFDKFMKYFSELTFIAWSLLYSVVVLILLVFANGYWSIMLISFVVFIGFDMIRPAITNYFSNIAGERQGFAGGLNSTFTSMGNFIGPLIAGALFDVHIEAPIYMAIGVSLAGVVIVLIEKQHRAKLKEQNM
# Procedure, shortened: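 Combination with ciprofloxacin 4 μg/mL (MIC/4) against SA-1199B in MH broth microdilution, 10^6 CFU/mL, 24 h at 37 °C, read at 620 nm and visually. Compounds are first screened at 100 μg/mL; actives are 2-fold serially diluted. MMC4 is the lowest inhibitor concentration giving antibacterial activity with subinhibitory ciprofloxacin. Duplicates.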
# Staphylococcus aureus [2] = test: Toxicity in fluoroquinolone-resistant Staphylococcus aureus 1199B expressing NorA after 24 hrs by microdilution method; format: organism-based; details: in vitro
# Procedure, shortened: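 Broth microdilution in Mueller–Hinton broth, 10^6 CFU/mL per well from an 18 h 37 °C culture. Compounds come from 10 mg/mL DMSO stocks as 2-fold serial dilutions, top 128 mg/L. Plates run 24 h at 37 °C and are read at 620 nm and visually. MIC is the lowest concentration with complete growth inhibition. Duplicates; 2-fold variance accepted.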
# Staphylococcus aureus [3] = test: Toxicity in Staphylococcus aureus ATCC 25923 after 24 hrs by microdilution method; format: organism-based
# Procedure, shortened: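 Mueller–Hinton broth microdilution; inoculum from frozen culture grown 18 h at 37 °C, 10^6 CFU/mL per well. Compounds (10 mg/mL DMSO stock) in 2-fold serial dilutions, highest 128 mg/L, first screened at 100 μg/mL. MIC = complete growth inhibition after 24 h at 37 °C, read at 620 nm and visually; duplicate; ampicillin control.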
# Staphylococcus aureus [4] = test: Toxicity in fluoroquinolone-resistant Staphylococcus aureus 1199B expressing NorA at 100 ug/ml after 24 hrs by microdilution method; format: organism-based
# Procedure, shortened: (§1)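 Single-point screen at 100 μg/mL of compound alone in MH broth microdilution, 10^6 CFU/mL, 24 h at 37 °C. Growth is read at 620 nm and visually, giving percent growth inhibition. Compounds inhibiting more than 90% then go to MIC determination. Duplicates.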
# Staphylococcus aureus [5] = test: Toxicity in Staphylococcus aureus ATCC 25923 at 100 ug/ml after 24 hrs by microdilution method; format: organism-based; procedure, shortened: as §1
SMILES,Activity [1],MIC (Staphylococcus aureus [2]),MIC (Staphylococcus aureus [3]),growth inhibition (GI) (Staphylococcus aureus [4]),growth inhibition (GI) (Staphylococcus aureus [5])
Oc1ccc(Cl)nc1,> 128 µg/mL,> 128 µg/mL,>= 64 ug ml-1,,
O=C(O)c1ccccc1Br,> 128 µg/mL,> 128 µg/mL,>= 64 ug ml-1,,
COc1ccc(B(O)O)cc1,64 µg/mL,> 128 µg/mL,,,
O=C(O)c1cnc2ccccc2c1,32 µg/mL,> 128 µg/mL,>= 64 ug ml-1,,
Oc1ccccc1 [PHENOL],> 128 µg/mL,> 128 µg/mL,>= 64 ug ml-1,,
O=Cc1ccc2ccccc2c1 [2-NAPHTHALDEHYDE],64 µg/mL,> 128 µg/mL,>= 64 ug ml-1,,
Oc1ccc(Br)nc1,> 128 µg/mL,> 128 µg/mL,>= 64 ug ml-1,,
O=Cc1ccc(OCc2ccccc2)nc1,32 µg/mL,> 128 µg/mL,>= 64 ug ml-1,,
O=Cc1ccccc1Cl,> 128 µg/mL,> 128 µg/mL,>= 64 ug ml-1,,
O=C(O)c1ccccc1Cl,64 µg/mL,128 µg/mL,>= 64 ug ml-1,,
O=Cc1cnc2ccccc2c1,> 128 µg/mL,> 128 µg/mL,>= 64 ug ml-1,,
Oc1cnc2ccccc2c1,> 128 µg/mL,> 128 µg/mL,>= 64 ug ml-1,,
Cc1cc(O)cnc1Cl,> 128 µg/mL,> 128 µg/mL,>= 64 ug ml-1,,
Oc1ccc2ccccc2c1 [BETANAPHTHOL],64 µg/mL,> 128 µg/mL,>= 64 ug ml-1,,
O=Cc1ccccc1Br,> 128 µg/mL,> 128 µg/mL,>= 64 ug ml-1,,
OB(O)c1cncc(Oc2cccnc2)c1,16 µg/mL,> 128 µg/mL,>= 64 ug ml-1,,
O=C(O)c1ccc(Cl)nc1 [6-CHLORONICOTINIC ACID],> 128 µg/mL,> 128 µg/mL,>= 64 ug ml-1,,
Oc1cccnc1,> 128 µg/mL,> 128 µg/mL,>= 64 ug ml-1,,
O=C(O)c1ccc(Br)nc1,> 128 µg/mL,> 128 µg/mL,>= 64 ug ml-1,,
Oc1ccccc1Br,128 µg/mL,> 128 µg/mL,>= 64 ug ml-1,,
Cc1cc(C(=O)O)cnc1Cl,> 128 µg/mL,> 128 µg/mL,>= 64 ug ml-1,,
CC(C)(O)C(C)(C)OB(OC(C)(C)C(C)(C)O)c1ccnc(Cl)c1Cl,32 µg/mL,,>= 64 ug ml-1,< 90%,< 90%
CC(C)(O)C(C)(C)OB(OC(C)(C)C(C)(C)O)c1ccnc(Cl)c1,128 µg/mL,,>= 64 ug ml-1,< 90%,< 90%
Cc1cccc(O)c1Cl,64 µg/mL,> 128 µg/mL,>= 64 ug ml-1,,
Cc1cc(B(OC(C)(C)C(C)(C)O)OC(C)(C)C(C)(C)O)cnc1Cl,32 µg/mL,,>= 64 ug ml-1,< 90%,< 90%
OB(O)c1ccnc(Cl)c1Cl,32 µg/mL,,>= 64 ug ml-1,< 90%,< 90%
CC(C)(C)OC(=O)n1ncc2cc(B3OC(C)(C)C(C)(C)O3)ccc21,> 128 µg/mL,,>= 64 ug ml-1,< 90%,< 90%

SMILES,Activity [1],MIC (Staphylococcus aureus [2]),MIC (Staphylococcus aureus [3]),growth inhibition (GI) (Staphylococcus aureus [4]),growth inhibition (GI) (Staphylococcus aureus [5])
OB(O)c1ccccc1 [PHENYLBORONIC ACID],32 µg/mL,,>= 64 ug ml-1,< 90%,< 90%
O=Cc1cccnc1 [NICOTINALDEHYDE],> 128 µg/mL,> 128 µg/mL,>= 64 ug ml-1,,
O=C(O)c1ccc2ccccc2c1 [BETA-NAPHTOIC ACID],> 128 µg/mL,> 128 µg/mL,>= 64 ug ml-1,,
CC(C)(C)OC(=O)Nc1ncc(B2OC(C)(C)C(C)(C)O2)s1,> 128 µg/mL,,>= 64 ug ml-1,< 90%,< 90%
CC1(C)OB(c2ccc3c(cnn3COCC[Si](C)(C)C)c2)OC1(C)C,16 µg/mL,,>= 64 ug ml-1,< 90%,< 90%
COc1ncccc1B(OC(C)(C)C(C)(C)O)OC(C)(C)C(C)(C)O,> 128 µg/mL,,>= 64 ug ml-1,< 90%,< 90%
OB(O)c1cc(Br)cnc1Cl,32 µg/mL,,>= 64 ug ml-1,< 90%,< 90%
OB(O)c1ccccc1-c1ccccc1,> 128 µg/mL,,>= 64 ug ml-1,< 90%,< 90%
O=Cc1ccccc1 [BENZALDEHYDE],> 128 µg/mL,> 128 µg/mL,>= 64 ug ml-1,,
CCc1ccc(B(OC(C)(C)C(C)(C)O)OC(C)(C)C(C)(C)O)cc1,32 µg/mL,,>= 64 ug ml-1,< 90%,< 90%
Oc1ccccc1Cl [2-CHLOROPHENOL],128 µg/mL,> 128 µg/mL,>= 64 ug ml-1,,
CC(C)(O)C(C)(C)OB(OC(C)(C)C(C)(C)O)c1ccc(F)nc1,128 µg/mL,,>= 64 ug ml-1,< 90%,< 90%
CCOC(=O)Nc1ncc(B2OC(C)(C)C(C)(C)O2)s1,> 128 µg/mL,,>= 64 ug ml-1,< 90%,< 90%
CC(C)(O)C(C)(C)OB(OC(C)(C)C(C)(C)O)c1ccncc1F,> 128 µg/mL,,>= 64 ug ml-1,< 90%,< 90%
O=C(O)c1ccc(B(O)O)cc1,> 128 µg/mL,,>= 64 ug ml-1,< 90%,< 90%
COc1nccc(B(O)O)c1Cl,32 µg/mL,,>= 64 ug ml-1,< 90%,< 90%
CC1(C)OB(c2cncs2)OC1(C)C,> 128 µg/mL,,>= 64 ug ml-1,< 90%,< 90%
CC(C)(O)C(C)(C)OB(OC(C)(C)C(C)(C)O)c1ccc(NCc2ccccc2)nc1,128 µg/mL,,>= 64 ug ml-1,< 90%,< 90%
OB(O)c1ccnc(Cl)c1,> 128 µg/mL,,>= 64 ug ml-1,< 90%,< 90%
Cc1cc(B(O)O)c(C)s1,16 µg/mL,,>= 64 ug ml-1,< 90%,< 90%
Cc1cc(B(OC(C)(C)C(C)(C)O)OC(C)(C)C(C)(C)O)cnc1N1CCOCC1,32 µg/mL,,>= 64 ug ml-1,< 90%,< 90%
OB(O)c1ccccc1F,16 µg/mL,,>= 64 ug ml-1,< 90%,< 90%
OB(O)c1ccc(Oc2cccnc2)nc1,> 128 µg/mL,,>= 64 ug ml-1,< 90%,< 90%
Cc1cccc(C)c1B(O)O,> 128 µg/mL,,>= 64 ug ml-1,< 90%,< 90%
CC(C)(O)C(C)(C)OB(OC(C)(C)C(C)(C)O)c1cncc(Br)c1,> 128 µg/mL,,>= 64 ug ml-1,< 90%,< 90%
OCc1ccc(OCc2ccccc2)nc1,> 34 µg/mL,>= 128 ug ml-1,,,
CCOc1ncccc1B(O)O,> 128 µg/mL,,>= 64 ug ml-1,< 90%,< 90%
